Assay results as given in ChEMBL document CHEMBL1141332, “Cytotoxic metabolites from an Indonesian sponge Lendenfeldia sp” (J Nat Prod, 2007).
pIC50: −log10 of the molar value.

Legend:
[1] = test system: IGROV-1; assay: Cytotoxicity against human IGROV1 cells; format: functional; settings: for CC50: read-out: Log LC50 (the source's name) (converted); for TGI: read-out: Log TGI (converted)
[2] = test system: K562; assay: Cytotoxicity against human K562 cells; format: functional; settings: for CC50: read-out: Log LC50 (the source's name) (converted); for TGI: read-out: Log TGI (converted)
[3] = test system: MDA-MB-231; assay: Inhibition of human MDA-MB-231 cells assessed as cell viability under normoxic condition after 48 hrs; format: functional, cell-based; settings: MDA-MB-231, 48 h
Summary of the method: (§1)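 Neutral Red proliferation/viability assay on T47D or MDA-MB-231 cells kept in DMEM/F12 with 10% FCS at 37 °C under 5% CO2, with 48 h compound exposure. Read-out was OD540, and % inhibition = 1 − OD540(treated)/OD540(control). IC50 was derived from the concentration–response data.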

[4] = test system: 786-0; assay: Cytotoxicity against human 786-0 cells; format: functional; settings: for CC50: read-out: Log LC50 (the source's name) (converted); for TGI: read-out: Log TGI (converted)
[5] = test system: T47D; assay: Inhibition of human T47D cells assessed as cell viability under hypoxic condition after 48 hrs; format: functional, cell-based; summary of the method: as §1
[6] = test system: NCI-H522; assay: Cytotoxicity against human NCI-H522 cells; format: functional; settings: for CC50: read-out: Log LC50 (the source's name) (converted); for TGI: read-out: Log TGI (converted)
[7] = test system: CAKI-1; assay: Cytotoxicity against human CAKI1 cells; format: functional; settings: for TGI: read-out: Log TGI (converted)
[8] = test system: HT-29; assay: Cytotoxicity against human HT29 cells; format: functional; settings: for CC50: read-out: Log LC50 (the source's name) (converted); for TGI: read-out: Log TGI (converted)
[9] = test system: UACC-257; assay: Cytotoxicity against human UACC257 cells; format: functional; settings: for CC50: read-out: Log LC50 (the source's name) (converted); for TGI: read-out: Log TGI (converted)
[10] = target: T1, Hypoxia inducible factors; HIF-1-alpha, HIF-2-alpha (Homo sapiens, UniProt Q16665+Q99814); assay: Inhibition of HIF1 activity in human T47D cells by cell based reporter assay
Summary of the method: (§2)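 T47D cells grown in DMEM/F12 with glutamine, 10% FCS and penicillin/streptomycin at 37 °C under 5% CO2, then transiently transfected with the pHRE-TK-Luc reporter. Compounds from DMSO stocks were tested at half-log concentrations for 16 h, with luciferase read-out. IC50 was taken from curve fits of triplicate experiments.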

[11] = test system: T47D; assay: Cell viability of human T47D cells under hypoxic condition after 16 hrs; format: functional, cell-based
[12] = test system: LOX IMVI; assay: Cytotoxicity against human LOX IMVI cells; format: functional; settings: for CC50: read-out: Log LC50 (the source's name) (converted); for TGI: read-out: Log TGI (converted)
[13] = target: T1, Hypoxia inducible factors; HIF-1-alpha, HIF-2-alpha; assay: Inhibition of 1, 10-phenanthroline-induced HIF1 activity in human T47D cells by cell based reporter assay; summary of the method: as §2
[14] = test system: T47D; assay: Inhibition of human T47D cells assessed as cell viability under normoxic condition after 48 hrs; format: functional, cell-based; summary of the method: as §1
[15] = test system: SK-OV-3; assay: Cytotoxicity against human SK-OV-3 cells; format: functional; settings: for CC50: read-out: Log LC50 (the source's name) (converted); for TGI: read-out: Log TGI (converted)
[16] = test system: MDA-MB-435; assay: Cytotoxicity against human MDA-MB-435 cells; format: functional; settings: for TGI: read-out: Log TGI (converted)
[17] = test system: Malme-3M; assay: Cytotoxicity against human MALME-3M cells; format: functional; settings: for CC50: read-out: Log LC50 (the source's name) (converted); for TGI: read-out: Log TGI (converted)
[18] = test system: U-251; assay: Cytotoxicity against human U251cells; format: functional; settings: for CC50: read-out: Log LC50 (the source's name) (converted); for TGI: read-out: Log TGI (converted)
[19] = test system: MDA-MB-231; assay: Inhibition of human MDA-MB-231 cells assessed as cell viability under hypoxic condition after 48 hrs; format: functional, cell-based; settings: MDA-MB-231, 48 h; summary of the method: as §1
[20] = test system: CCRF-CEM; assay: Cytotoxicity against human CCRF-CEM cells; format: functional; settings: for TGI: read-out: Log TGI (converted)

CC(=O)C1=CC[C@H]2[C@]3(C)CC[C@H]4C(C)(C)CCC[C@]4(C(=O)O)[C@H]3CC(=O)[C@]2(C)[C@H]1C=O
GI50 [1]: 2570 nM
CC50 [1]: 50.1 µM
TGI [1]: 8.13 µM
GI50 [2]: 2040 nM
CC50 [2]: 20.9 µM
TGI [2]: 5.01 µM
pIC50 [3]: 5.85
GI50 [4]: 603 nM
CC50 [4]: 4.37 µM
TGI [4]: 1910 nM
pIC50 [5]: 5.72
GI50 [6]: 1740 nM
CC50 [6]: 11.2 µM
TGI [6]: 4.17 µM
GI50 [7]: 0.646 µM
LC50 [7]: 12.9 µM
TGI [7]: 2.45 µM
GI50 [8]: 257 nM
CC50 [8]: > 100 µM
TGI [8]: 1620 nM
GI50 [9]: 2400 nM
CC50 [9]: 42.7 µM
TGI [9]: 6.46 µM
IC50 [10]: 0.64 µM
pIC50 [11]: 5.48
GI50 [12]: 1450 nM
CC50 [12]: 5.62 µM
TGI [12]: 2820 nM
IC50 [13]: 0.5 µM
pIC50 [14]: 5.85
GI50 [15]: 3020 nM
CC50 [15]: 37.2 µM
TGI [15]: 10.2 µM
GI50 [16]: 1550 nM
LC50 [16]: 6.17 µM
TGI [16]: 3.09 µM
GI50 [17]: 1620 nM
CC50 [17]: 6.76 µM
TGI [17]: 3.31 µM
GI50 [18]: 1230 nM
CC50 [18]: 5.01 µM
TGI [18]: 2450 nM
pIC50 [19]: 5.82

CC(=O)O[C@@H]1C[C@H]2[C@]3(C)CC[C@H]4C(C)(C)CCC[C@]4(C)[C@H]3C[C@H](O)[C@]2(C)[C@@H](C=O)[C@@H]1C(C)=O [SCALARHERBACIN A]
GI50 [1]: 1950 nM
CC50 [1]: 8.32 µM
TGI [1]: 4.07 µM
GI50 [2]: 1740 nM
CC50 [2]: 7.76 µM
TGI [2]: 3.72 µM
GI50 [4]: 479 nM
CC50 [4]: 4.07 µM
TGI [4]: 1620 nM
GI50 [6]: 1860 nM
CC50 [6]: 7.59 µM
TGI [6]: 3.72 µM
GI50 [8]: 309 nM
CC50 [8]: 3.8 µM
TGI [8]: 1100 nM
GI50 [9]: 2190 nM
CC50 [9]: 27.5 µM
TGI [9]: 5.25 µM
GI50 [12]: 1000 nM
CC50 [12]: 4.68 µM
TGI [12]: 2140 nM
GI50 [20]: 676 nM
LC50 [20]: 6.46 µM
TGI [20]: 2240 nM
GI50 [15]: 2000 nM
CC50 [15]: 8.13 µM
TGI [15]: 3.98 µM
GI50 [16]: 1450 nM
LC50 [16]: 6.76 µM
TGI [16]: 3.09 µM
GI50 [17]: 1950 nM
TGI [17]: 3.89 µM
GI50 [18]: 589 nM
CC50 [18]: 4.27 µM
TGI [18]: 1780 nM

CC1OC(=O)[C@H]2[C@H]1[C@@H](O)C[C@H]1[C@]3(C)CC[C@H]4C(C)(C)CCC[C@]4(C)[C@H]3C[C@@H](O)[C@]21C (some centres not stated)
GI50 [1]: 30900 nM
CC50 [1]: > 100 µM
TGI [1]: 81.3 µM
GI50 [2]: 29500 nM
CC50 [2]: > 100 µM
TGI [2]: 55 µM
pIC50 [3]: 5.31
GI50 [4]: 15800 nM
CC50 [4]: 56.2 µM
TGI [4]: 30200 nM
pIC50 [5]: 5.28
GI50 [6]: 19500 nM
CC50 [6]: 77.6 µM
TGI [6]: 38.9 µM
GI50 [7]: 30.9 µM
LC50 [7]: > 100 µM
TGI [7]: 56.2 µM
GI50 [8]: 17400 nM
CC50 [8]: 83.2 µM
TGI [8]: 38000 nM
GI50 [9]: 28200 nM
CC50 [9]: > 100 µM
TGI [9]: 83.2 µM
IC50 [10]: 3.5 µM
pIC50 [11]: 5.17
GI50 [12]: 17400 nM
CC50 [12]: 56.2 µM
TGI [12]: 30900 nM
IC50 [13]: 2.4 µM
pIC50 [14]: 5.33
GI50 [15]: 38900 nM
CC50 [15]: > 100 µM
TGI [15]: > 100 µM
GI50 [16]: 19100 nM
LC50 [16]: > 100 µM
TGI [16]: 51.3 µM
GI50 [17]: 26900 nM
CC50 [17]: 91.2 µM
TGI [17]: 50.1 µM
GI50 [18]: 17000 nM
CC50 [18]: 61.7 µM
TGI [18]: 32400 nM
pIC50 [19]: 5.27

CC(=O)O[C@H]1C[C@H]2[C@@](C)(CC[C@H]3C(C)(C)CCC[C@@]32CO)[C@@H]2CC=C(C(C)=O)[C@H](C=O)[C@@]12C
GI50 [1]: 1580 nM
CC50 [1]: 7.08 µM
TGI [1]: 3.31 µM
GI50 [2]: 2190 nM
CC50 [2]: 30.2 µM
TGI [2]: 7.76 µM
GI50 [4]: 224 nM
CC50 [4]: 1.17 µM
TGI [4]: 490 nM
GI50 [6]: 1050 nM
CC50 [6]: 6.46 µM
TGI [6]: 2.57 µM
GI50 [8]: 324 nM
CC50 [8]: 4.27 µM
TGI [8]: 1150 nM
GI50 [9]: 1950 nM
CC50 [9]: 9.55 µM
TGI [9]: 4.37 µM
GI50 [12]: 234 nM
CC50 [12]: 1.78 µM
TGI [12]: 550 nM
GI50 [20]: 347 nM
LC50 [20]: 4.47 µM
TGI [20]: 1170 nM
GI50 [15]: 1200 nM
CC50 [15]: 6.31 µM
TGI [15]: 2.75 µM
GI50 [16]: 525 nM
LC50 [16]: 4.27 µM
TGI [16]: 1.74 µM
GI50 [17]: 1290 nM
CC50 [17]: 5.89 µM
TGI [17]: 2.75 µM
GI50 [18]: 347 nM
CC50 [18]: 3.47 µM
TGI [18]: 1200 nM
